Results collected from several papers.
Protocols differ between the studies behind these lines.

CN(C)C(=O)c1cc2cnc(Nc3ccc(-c4ccc5c(=O)cc(N6CCOCC6)oc5c4)cc3)nc2n1C1CCCC1.Cl  half-life (BALB/c mouse; plasma; intravenous; 2 mg/kg): 2.8 h
Cl.Fc1ccc(Oc2ccc(Nc3ccc4ncc(OCC5CCNCC5)nc4c3)cc2)cc1  half-life (SCID mouse; plasma; intraperitoneal; 50 mg/kg): > 40 h
NCc1ccc(-c2nn(Cc3ccncc3)c3ccccc23)o1  half-life (male CD-1 mouse; plasma; oral; 10 mg/kg): 1.75 h
COCC(=O)N1CCc2[nH]c3c(Cl)c(Cl)ccc3c2[C@@H]1C  half-life (C57BL/6 mouse; blood; oral; 20 mg/kg): 4.82 h
Cc1cc(-c2ccnc3[nH]cc(F)c23)cc(F)c1[C@@]1(O)[C@H](C)CN(C2CCS(=O)(=O)CC2)C[C@@H]1C  half-life (male CD-1 mouse; plasma; oral; 3 mg/kg): 2.5 h
Cc1ccc(C(C)C)cc1Oc1nccc(-c2c(-c3ccc(C(F)(F)F)cc3)ncn2C2CCN(CCO)CC2)n1  half-life (male C57BL/6 mouse; liver; intraperitoneal; 10 mg/kg): 3.1 h
OCc1ccc(-c2nn(Cc3ccccc3)c3ccccc23)o1  half-life (male CD-1 mouse; plasma; oral; 10 mg/kg): 1.86 h
Cc1ncsc1-c1ccc([C@H](CC(=O)N2CCN(c3ccc(C#Cc4ccc(C(=O)N5CCC(n6cc(-c7ccc8c(c7)CCN8C(=O)Cc7cccc(OC(F)(F)F)c7)c7c(N)ncnc76)CC5)cc4)cn3)CC2)NC(=O)[C@@H]2C[C@@H](O)CN2C(=O)[C@@H](NC(=O)C2(F)CC2)C(C)(C)C)cc1  half-life (male C57BL/6 mouse; plasma; intravenous; 1 mg/kg): 7.3 h
CCCC[C@@H](NC(=O)[C@@H](Cc1cn(C(=O)OC)c2ccccc12)NC(=O)[C@H](CC(C)(C)C)NC(=O)N1[C@H](C)CCC[C@@H]1C)C(=O)O  half-life (male CD-1 mouse; plasma; intravenous; 3 mg/kg): 0.68 h
NCc1ccc(-c2nn(Cc3ccccc3)c3ccccc23)o1  half-life (male CD-1 mouse; plasma; oral; 10 mg/kg): 1.74 h
CSC1O[C@@H]([C@H](NC(=O)[C@H]2NC[C@@H]3C[C@H](CC(C)C)CCO[C@H]32)[C@H](C)Cl)C(O)[C@@H](O)[C@H]1O (stereo partly drawn)  half-life (mouse; plasma; intravenous; 3 mg/kg; single dose): 2.05 h
Cc1ncsc1-c1ccc([C@H](C)NC(=O)[C@@H]2C[C@@H](O)CN2C(=O)[C@@H](NC(=O)CCCCCCCCCCC(=O)NCCCn2cc(-c3ccc4c(c3)CCN4C(=O)Cc3cccc(OC(F)(F)F)c3)c3c(N)ncnc32)C(C)(C)C)cc1  half-life (mouse; plasma; intravenous; 1 mg/kg): 3.3 h
CCOC(=O)c1c(NC(=O)CNC(C)C)sc2c1CCCCC2  half-life (male mouse; plasma; intraperitoneal; 5 mg/kg; single dose): 1.47 h
OCc1nc2ccc(NCc3ccc(C(F)(F)F)cc3)cc2[nH]1  half-life (male BALB/c mouse; plasma; oral; 10 mg/kg): 3.6 h
COC1=CC(c2ccc[nH]2)=N/C1=C\c1cc(Cc2ccc(OC(F)(F)F)cc2)c(C)[nH]1.Cl  half-life (male CD-1 mouse; plasma; oral; 40 mg/kg; single dose): 51.9 h
COc1cc(C2C3=C(COC3=O)N(CCO)c3cc4c(cc32)CCC4)cc(OC)c1OC (stereo not drawn)  half-life (female C57BL/6 mouse; plasma; intraperitoneal; 50 mg/kg): 5.2 h
CC(C)(C)c1sc2ncnc(Oc3c(F)cccc3OC(F)(F)F)c2c1-c1ccc(Cl)cc1  half-life (mouse; plasma; intravenous; 1 mg/kg): 2.49 h
O=C1CCC(N2Cc3cc(C4CCN(Cc5ccccc5)CC4)ccc3C2=O)C(=O)N1 (stereo not drawn)  half-life (male CD-1 mouse; plasma; oral; 3 mg/kg): 1.28 h
Cc1[nH]c(C)c(S(=O)(=O)Nc2ccc(C(F)(F)F)c(Cl)c2)c1C(=O)N1CCC(F)(F)C1  half-life (male CD-1 mouse; brain; intraperitoneal; 40 mg/kg): 3.65 h
COc1ccc(C[C@H](NC(=O)[C@H](C)NC(=O)CN2CCOCC2)C(=O)N[C@@H](Cc2ccccc2)C(=O)C2(C)CO2)cc1 (stereo in doubt)  half-life (mouse; plasma; oral; 20 mg/kg; single dose): 0.7 h
COC1=CC(c2ccc[nH]2)=N/C1=C\c1[nH]c(Cc2ccc(OC(F)(F)F)cc2)cc1Cc1ccc(OC(F)(F)F)cc1  half-life (male CD-1 mouse; plasma; oral; 40 mg/kg; single dose): 9.71 h
Cc1cc(-c2ccnc3[nH]cc(F)c23)cc(F)c1[C@@]1(O)[C@H](C)CN(C(=O)CN)C[C@@H]1C  half-life (male CD-1 mouse; plasma; oral; 3 mg/kg): 8.5 h
Cc1ncsc1-c1ccc([C@H](C)NC(=O)[C@@H]2C[C@@H](O)CN2C(=O)[C@@H](NC(=O)CCc2ccc(C#Cc3ccc(C(=O)NCCCn4cc(-c5ccc6c(c5)CCN6C(=O)Cc5cccc(OC(F)(F)F)c5)c5c(N)ncnc54)cc3)cn2)C(C)(C)C)cc1  half-life (male C57BL/6 mouse; plasma; intravenous; 1 mg/kg): 4.6 h
Cc1ccc(OCC(=O)N[C@@H](Cc2c[nH]c3ccccc23)C(=O)OC(C)C)cc1  half-life (male Sprague-Dawley mouse; plasma; oral; 20 mg/kg): 6.1 h
